Here are results for 34 molecules from ChEMBL document CHEMBL1125146, “The development of a novel series of (quinolin-2-ylmethoxy)phenyl-containing compounds as high-affinity leukotriene receptor antagonists. 3. Structural variation of the acidic side chain to give antagonists of enhanced potency” (J Med Chem, 1990).

Each structure is given as a SMILES string. Calls of active or inactive are those of the source. No cut-off for these calls is given here.

By IC50 is commonly meant the concentration needed to halve the response being measured. A word on the ED50: it is the midpoint of the dose-response relation. In general, Inhibition refers to the change of the read-out against control, counted positive when it falls. A word on the Ki: it is the dissociation constant of the complex between target and ligand, obtained from inhibition or displacement.

For test [1], the species on record is Cavia porcellus. In words: Inhibition of leukotriene-induced contractions of peripheral guinea pig lung strip. Format: functional, organism-based. In outline:
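Peripheral guinea pig lung parenchymal strips were challenged with single spasmogen concentrations (LTC4, LTD4 or LTE4), washed, equilibrated, then rechallenged with or without compound. Compound was preincubated at least 5 min before spasmogen. Each tissue served as its own control and was standardized with 1 μM histamine.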

Test [2] relates to Cavia porcellus. In words: (§1) Tested in vivo for antigen-induced systemic anaphylaxis after oral administration. Format: functional.
Test [3] deals with Cavia porcellus. Put plainly: (§2) Tested in vivo for LTD4-induced […] after oral administration by Dermal wheal assay method. Format: functional. In outline:
(§3)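 Guinea pigs dosed orally, usually at a single dose, with full dose-response curves for selected compounds. Read-out was antagonism of wheal and flare from intradermal injection of 100 ng LTD4. Five or more animals per dose.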

The subject of test [4] is Cavia porcellus. Described as §2. Format: functional. More on the design: concentration or dose not given beside the values. In outline:
as §3

In test [5] the target is Cavia porcellus CysLT1 receptor. In words: In vitro binding affinity against cysteinyl leukotriene D4 receptor from guinea pig lung membrane.
Test [6] relates to Cavia porcellus. The test is described as §1. Format: functional. More on the design: concentration or dose not given beside the values.
Test [7] deals with Cavia porcellus. In words: Tested in vivo for LTD4-induced […] after oral administration by Dermal wheal assay method; inactive. Format: functional, organism-based. In a few lines:
as §3

The subject of test [8] is Cavia porcellus. Put plainly: Tested in vivo for antigen-induced systemic anaphylaxis after oral administration; inactive. Format: functional, organism-based.

Turning to `CCCc1c(OCCCCc2nnn[nH]2)ccc(C(C)=O)c1O` [TOMELUKAST], the IC50 in the test listed under Cavia porcellus [1] amounted to 1.5 µM. The ED50 with Cavia porcellus [2] and in the test with Cavia porcellus [3] was above 30 mg/kg each time.
In turn, `c1ccc(C(CCc2nnn[nH]2)Cc2cccc(OCc3ccc4ccccc4n3)c2)cc1` (stereo unspecified) showed an Inhibition in the test on Cavia porcellus [4] of 61%. The molecule further had an IC50 in the test listed under Cavia porcellus [1] of 0.024 µM. The inhibition constant (Ki) in test [5] turned out to be 0.014 µM.
Molecule `c1cc(OCCCc2nnn[nH]2)cc(OCc2ccc3ccccc3n2)c1` gave a half-inhibitory concentration (IC50) in the test filed under Cavia porcellus [1] of 0.079 µM. This molecule also displayed an inhibition constant Ki in test [5] of 0.042 µM.
As for `CCCC(CCC(=O)O)Cc1cccc(OCc2ccc3ccccc3n2)c1` (stereo unspecified), half-maximal inhibition in the test listed under Cavia porcellus [1] (IC50) was put at 0.07 µM. This molecule displayed an inhibition constant Ki in test [5] of 0.05 µM.
Regarding `CC(CCC(=O)O)Cc1cccc(OCc2ccc3ccccc3n2)c1` (stereo unspecified), the IC50 in the test listed under Cavia porcellus [1] amounted to 0.5 µM. In test [5], the Ki was 0.14 µM.
In the test filed under Cavia porcellus [1], `c1ccc2nc(COc3ccc(CCC4(Cc5nnn[nH]5)CCCC4)cc3)ccc2c1` gave an IC50 of 0.037 µM. Besides, the ED50 in the test on Cavia porcellus [2] is 2.8 mg/kg; in the test with Cavia porcellus [3] it was 4.2 mg/kg. Besides, in test [5], the inhibition constant Ki is 0.025 µM.
Turning to `CC(CCCc1nnn[nH]1)c1cccc(OCc2ccc3ccccc3n2)c1` (stereo unspecified), the Inhibition in the test with Cavia porcellus [4] is 62%. The molecule further gave a concentration for half-maximal inhibition (IC50) in the test listed under Cavia porcellus [1] of 0.25 µM. The molecule also returned an inhibitory constant (Ki) in test [5] of 0.031 µM.
For `CCCC(CCc1nnn[nH]1)Cc1ccc(OCc2ccc3ccccc3n2)cc1` (stereo unspecified), half-maximal inhibition in the test listed under Cavia porcellus [1] (IC50) required 0.032 µM. Further, the ED50 in the test with Cavia porcellus [2] worked out at 7 mg/kg; with Cavia porcellus [3], 7.2 mg/kg.
In the case of `O=C(O)CCCCc1cccc(OCc2ccc3ccccc3n2)c1`, it took 0.37 µM to reach half-maximal inhibition in the test filed under Cavia porcellus [1] (IC50). The molecule further showed a Ki in test [5] of 0.1 µM.
For `CC(CCCc1nnn[nH]1)c1ccc(OCc2ccc3ccccc3n2)cc1` (stereo unspecified), in that order: 0.17 µM and 0.043 µM.
For `O=C(O)CCCOc1ccc(OCc2ccc3ccccc3n2)cc1`, in that order: 0.8 µM and 1.2 µM.
The molecule `CC(CCc1nnn[nH]1)Cc1cccc(OCc2ccc3ccccc3n2)c1` (stereo unspecified) yielded an Inhibition in the test with Cavia porcellus [4] of 40%. Moreover, the IC50 in the test listed under Cavia porcellus [1] amounted to 0.15 µM. The same molecule gave an inhibition constant (Ki) in test [5] of 0.034 µM.
Turning to `COc1cc(C(=O)NS(=O)(=O)c2ccccc2)ccc1Cn1ncc2ccc(NC(=O)OC3CCCC3)cc21` [ICI-198615], the IC50 in the test listed under Cavia porcellus [1] worked out at 0.0004 µM. In test [5], this molecule showed an inhibition constant Ki of 0.0002 µM. Further, the 50% effective dose (ED50) in the test with Cavia porcellus [3] is above 30 mg/kg. In the test with Cavia porcellus [6], this molecule returned an Inhibition of 0%.
Take `CC(CCCC(=O)O)c1cccc(OCc2ccc3ccccc3n2)c1` (stereo unspecified): the midpoint of inhibition in the test listed under Cavia porcellus [1], the IC50, lay at 0.5 µM. In test [5], this molecule returned an inhibitory constant (Ki) of 0.09 µM.
As for `O=C(O)CCC(Cc1cccc(OCc2ccc3ccccc3n2)c1)c1ccccc1` (stereo unspecified), the Inhibition amounted to 78% in the test with Cavia porcellus [4] and 100% with Cavia porcellus [6]. The molecule further returned an IC50 in the test filed under Cavia porcellus [1] of 0.056 µM. Besides, the inhibition constant Ki in test [5] turned out to be 0.052 µM.
In the test listed under Cavia porcellus [1], `CC(CCC(=O)O)Cc1ccc(OCc2ccc3ccccc3n2)cc1` (stereo unspecified) came in with a concentration for half-maximal inhibition (IC50) of 0.1 µM. Besides, the Ki in test [5] was 0.043 µM.
For `c1ccc(C(CCc2nnn[nH]2)Cc2ccc(OCc3ccc4ccccc4n3)cc2)cc1` (stereo unspecified), in that order: 0.014 µM and 0.008 µM.
In the case of `c1cc(CCCCc2nnn[nH]2)cc(OCc2ccc3ccccc3n2)c1`, the Inhibition was 16% in the test on Cavia porcellus [4] and 83% in the test with Cavia porcellus [6]. This molecule also displayed an IC50 in the test listed under Cavia porcellus [1] of 0.105 µM. Further, the Ki in test [5] worked out at 0.02 µM.
With `CC(CCc1cccc(OCc2ccc3ccccc3n2)c1)CC(=O)O` (stereo unspecified), the IC50 in the test filed under Cavia porcellus [1] came to 0.8 µM. In test [5], the Ki is 0.07 µM.
Consider `O=C(O)CCC(Cc1ccc(OCc2ccc3ccccc3n2)cc1)c1ccccc1` (stereo unspecified), for which the Inhibition in the test on Cavia porcellus [4] was 33%; in the test with Cavia porcellus [6] it was 50%. The molecule also gave an IC50 in the test listed under Cavia porcellus [1] of 0.065 µM. The same molecule displayed a Ki in test [5] of 0.031 µM.
As for `O=C(O)CC1(CCc2ccc(OCc3ccc4ccccc4n3)cc2)CCCC1`, the Inhibition was 73% with Cavia porcellus [4] and 17% in the test with Cavia porcellus [6]. Moreover, in the test filed under Cavia porcellus [1], the half-maximal inhibitory concentration (IC50) is 0.06 µM. The same molecule showed an inhibition constant (Ki) in test [5] of 0.051 µM.
Turning to `CCCC(CCc1nnn[nH]1)Cc1cccc(OCc2ccc3ccccc3n2)c1` (stereo unspecified), the Inhibition in the test on Cavia porcellus [4] was determined as 38%. The midpoint of inhibition in the test filed under Cavia porcellus [1], the IC50, lay at 0.016 µM. The Ki in test [5] amounted to 0.011 µM.
With `CCCC(CCC(=O)O)Cc1ccc(OCc2ccc3ccccc3n2)cc1` (stereo unspecified), the 50% inhibitory concentration (IC50) in the test filed under Cavia porcellus [1] is 0.03 µM. Further, the ED50 is 9.7 mg/kg in the test on Cavia porcellus [2] and 6.5 mg/kg in the test with Cavia porcellus [3]. In test [5], this molecule came in with a Ki of 0.021 µM.
`CC(CCc1cccc(OCc2ccc3ccccc3n2)c1)Cc1nnn[nH]1` (stereo unspecified) yielded an IC50 in the test filed under Cavia porcellus [1] of 0.045 µM. In addition, the inhibitory constant (Ki) in test [5] amounted to 0.017 µM. Also, in the test with Cavia porcellus [3], the median effective dose (ED50) came out at 2.8 mg/kg. Moreover, in the test with Cavia porcellus [6], the Inhibition is 27%.
In turn, `CC(CCc1ccc(OCc2ccc3ccccc3n2)cc1)Cc1nnn[nH]1` (stereo unspecified) registered a concentration for half-maximal inhibition (IC50) in the test listed under Cavia porcellus [1] of 0.02 µM. In addition, the Ki in test [5] was determined as 0.025 µM.
With `CC(Cc1cccc(OCc2ccc3ccccc3n2)c1)CC(C)C(=O)O` (stereo unspecified), 0.5 µM corresponded to half-maximal inhibition in the test listed under Cavia porcellus [1] (IC50). Further, the Ki in test [5] worked out at 0.024 µM.
In turn, `CC(CCc1nnn[nH]1)Cc1ccc(OCc2ccc3ccccc3n2)cc1` (stereo unspecified) showed a concentration for half-maximal inhibition (IC50) in the test listed under Cavia porcellus [1] of 0.027 µM. Also, the values for the 50% effective dose (ED50) in the test on Cavia porcellus [2] and in the test on Cavia porcellus [3] were 1.2 mg/kg and 2.5 mg/kg, respectively. For the same molecule, in test [5], the Ki amounted to 0.012 µM.
The molecule `CC(CCCc1cccc(OCc2ccc3ccccc3n2)c1)C(=O)O` (stereo unspecified) yielded an IC50 in the test listed under Cavia porcellus [1] of 0.075 µM. Besides, the Ki in test [5] worked out at 0.085 µM.
`c1ccc2nc(COc3ccc(CC4CCCC4Cc4nnn[nH]4)cc3)ccc2c1` (stereo unspecified) returned a half-maximal inhibitory concentration (IC50) in the test filed under Cavia porcellus [1] of 0.02 µM. For the same molecule, the ED50 in the test with Cavia porcellus [2] was found to be 12 mg/kg; in the test with Cavia porcellus [3], 10 mg/kg. The molecule also yielded a Ki in test [5] of 0.015 µM.
In the test filed under Cavia porcellus [1], `c1ccc2nc(COc3ccc(OCCCc4nnn[nH]4)cc3)ccc2c1` had an IC50 of 0.25 µM. Moreover, in test [5], the Ki is 0.069 µM.
In turn, `O=C(O)CCCCc1ccc(OCc2ccc3ccccc3n2)cc1` gave an IC50 in the test listed under Cavia porcellus [1] of 0.45 µM. The molecule also showed a Ki in test [5] of 0.11 µM.
Take `O=C(O)CC1CCCC1Cc1ccc(OCc2ccc3ccccc3n2)cc1` (stereo unspecified): in the test filed under Cavia porcellus [1], inhibition was half-maximal at 0.09 µM (IC50). In addition, in test [5], the Ki is 0.1 µM.
In the case of `c1ccc2nc(COc3ccc(CCCCc4nnn[nH]4)cc3)ccc2c1`, the Inhibition came to 38% with Cavia porcellus [4] and 100% in the test on Cavia porcellus [6]. For the same molecule, the IC50 in the test listed under Cavia porcellus [1] was determined as 0.045 µM.
For `CCCc1c(OCC(O)COc2ccc3c(=O)cc(C(=O)O)oc3c2CCC)ccc(C(C)=O)c1O` (stereo unspecified) [FPL-55712], the ED50 entry in the test with Cavia porcellus [7] and in the test on Cavia porcellus [8] was “inactive” in each case. Besides, the half-maximal inhibitory concentration (IC50) in the test listed under Cavia porcellus [1] amounted to 0.8 µM.
